Reference: ChEMBL document CHEMBL1144710, “epigenetic multiple ligands: mixed histone/protein methyltransferase, acetyltransferase, and class III deacetylase (sirtuin) inhibitors” (J Med Chem, 2008)
The source made the active and inactive calls.

Key:
U-937 [1] = experiment: Inhibition of histone H3K4 methylation in human U937 cells at 50 uM after 24 hrs; type: functional, cell-based
Summary of the method: (§1)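 U937 cells treated at 50 µM for 24 h. Histones extracted with Triton buffer, then 0.2 M HCl overnight at 4 °C. 3–10 µg run on 15% SDS-PAGE and immunoblotted with anti-monomethyl-H3K4, monomethyl-H4R3 or dimethyl-H3R17 (1:500, overnight 4 °C), ECL detection. Loading controls: total H4 (H3K4), Ponceau Red (Arg marks).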

U-937 [2] = experiment: Inhibition of histone H3R17 methylation in human U937 cells at 50 uM after 24 hrs; type: functional, cell-based; summary of the method: as §1
U-937 [3] = experiment: Inhibition of histone H4R3 methylation in human U937 cells at 50 uM after 24 hrs; type: functional, cell-based; summary of the method: as §1
RmtA = RmtA (Emericella nidulans, UniProt Q5VLE3); experiment: Inhibition of Aspergillus nidulans RmtA
Sequence of RmtA (Q5VLE3 whole entry, the tested form may be a part): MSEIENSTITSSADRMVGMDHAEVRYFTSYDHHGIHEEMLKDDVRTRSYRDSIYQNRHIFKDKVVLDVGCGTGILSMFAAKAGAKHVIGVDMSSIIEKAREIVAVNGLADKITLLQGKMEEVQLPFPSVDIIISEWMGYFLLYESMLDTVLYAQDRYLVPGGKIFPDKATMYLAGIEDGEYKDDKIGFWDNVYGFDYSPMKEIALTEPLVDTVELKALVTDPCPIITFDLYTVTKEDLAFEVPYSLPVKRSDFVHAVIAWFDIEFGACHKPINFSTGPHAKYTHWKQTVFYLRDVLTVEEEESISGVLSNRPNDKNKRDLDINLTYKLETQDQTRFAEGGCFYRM
Summary of the method: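 Enzyme was GST-RmtA fusion expressed in E. coli BL21 and glutathione-affinity purified (500 ng), preincubated with compound for 15 min at room temperature. Then 20 µg chicken erythrocyte core histones and 0.55 µCi [3H]AdoMet were added, 30 min at 30 °C. Stopped with 25% TCA, filtered, counted by liquid scintillation.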

[4] = biological target: T1, Histone-lysine N-methyltransferase SETD7 (Homo sapiens) (UniProt Q8WTS6); experiment: Inhibition of human recombinant SET7 assessed as histone H3 protein methylation at 100 uM
T1 sequence (whole entry): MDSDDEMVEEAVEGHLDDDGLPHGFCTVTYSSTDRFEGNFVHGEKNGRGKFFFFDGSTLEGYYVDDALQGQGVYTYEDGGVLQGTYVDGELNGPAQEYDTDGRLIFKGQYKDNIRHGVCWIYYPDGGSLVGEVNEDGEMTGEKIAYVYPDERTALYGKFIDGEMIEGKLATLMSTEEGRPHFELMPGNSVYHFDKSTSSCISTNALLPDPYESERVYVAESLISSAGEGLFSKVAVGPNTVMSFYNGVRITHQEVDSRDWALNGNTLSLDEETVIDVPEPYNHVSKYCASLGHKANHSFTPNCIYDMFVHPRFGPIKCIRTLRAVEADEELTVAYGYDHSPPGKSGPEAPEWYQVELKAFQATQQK
Summary of the method: (§2)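 Recombinant enzymes (0.2 µg) with substrate (0.5 µg: Npl3p for PRMT1, PABP1 for CARM1, histone H3 for SET7), 0.5 µM [3H]AdoMet and 100 µM compound in PBS pH 7.4 with 3.3% v/v DMSO, 90 min at 30 °C. Products separated by 10% SDS-PAGE, transferred to PVDF, detected by fluorography on film overnight.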

[5] = biological target: Protein arginine N-methyltransferase 1 (Homo sapiens) (UniProt Q99873); experiment: Inhibition of human recombinant PRMT1 assessed as nuclear ribonucleoprotein Npl3p methylation at 100 uM; summary of the method: as §2
Sequence of Protein arginine N-methyltransferase 1 (Homo sapiens) (Q99873 whole entry, looked up): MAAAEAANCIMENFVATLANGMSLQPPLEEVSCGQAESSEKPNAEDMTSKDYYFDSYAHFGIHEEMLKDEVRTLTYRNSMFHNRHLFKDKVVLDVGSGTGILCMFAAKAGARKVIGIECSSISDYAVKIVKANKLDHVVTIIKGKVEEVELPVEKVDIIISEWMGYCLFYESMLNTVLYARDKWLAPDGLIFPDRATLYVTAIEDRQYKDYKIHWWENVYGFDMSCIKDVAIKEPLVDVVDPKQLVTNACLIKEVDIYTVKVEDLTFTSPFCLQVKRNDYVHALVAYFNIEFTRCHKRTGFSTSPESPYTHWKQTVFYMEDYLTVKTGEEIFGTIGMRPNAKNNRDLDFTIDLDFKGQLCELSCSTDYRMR

[6] = biological target: T2, Histone-arginine methyltransferase CARM1 (Homo sapiens) (UniProt Q86X55); experiment: Inhibition of human recombinant CARM1 assessed as poly(A) binding protein 1 methylation at 100 uM; summary of the method: as §2
T2 sequence (whole entry): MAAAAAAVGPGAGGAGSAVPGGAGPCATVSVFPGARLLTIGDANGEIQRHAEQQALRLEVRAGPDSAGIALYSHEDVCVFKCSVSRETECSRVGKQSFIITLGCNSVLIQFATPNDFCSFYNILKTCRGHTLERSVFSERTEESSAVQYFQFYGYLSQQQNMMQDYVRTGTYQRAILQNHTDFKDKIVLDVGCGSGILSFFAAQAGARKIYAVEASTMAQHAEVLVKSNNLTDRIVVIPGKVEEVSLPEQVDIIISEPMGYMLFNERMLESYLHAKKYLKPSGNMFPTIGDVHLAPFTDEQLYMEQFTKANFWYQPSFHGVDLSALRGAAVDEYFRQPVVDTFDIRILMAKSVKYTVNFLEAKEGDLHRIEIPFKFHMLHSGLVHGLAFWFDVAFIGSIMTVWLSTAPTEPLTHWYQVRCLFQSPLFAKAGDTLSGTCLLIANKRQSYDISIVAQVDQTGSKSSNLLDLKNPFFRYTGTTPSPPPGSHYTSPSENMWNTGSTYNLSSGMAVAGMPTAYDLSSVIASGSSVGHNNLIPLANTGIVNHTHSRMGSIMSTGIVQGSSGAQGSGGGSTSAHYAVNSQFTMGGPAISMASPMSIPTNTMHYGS

SMILES | Activity (U-937 [1]) | Activity (U-937 [2]) | Activity (U-937 [3]) | IC50 (RmtA) | Activity [4] | Activity [5] | Activity [6]
O=C1/C(=C/c2cc(Br)c(O)c(Br)c2)Cc2ccccc2/C1=C\c1cc(Br)c(O)c(Br)c1 | Active | Active | Active | 37 µM |  |  | 
O=C(/C=C/c1c(Br)cc(O)cc1Br)/C=C/c1c(Br)cc(O)cc1Br | Active | Active | Active | 215 µM | inactive | Active | 
O=C(NCCCCNC(=O)c1cc(Br)c(O)c(Br)c1)c1cc(Br)c(O)c(Br)c1 |  | Active | Active | 616 µM |  |  | 
O=C(/C=C/c1ccc(O)c(Br)c1)c1cccc(C(=O)/C=C/c2ccc(O)c(Br)c2)c1 | Active | Active | Active | 59 µM | inactive | inactive | Active
O=C(/C=C/c1ccc(O)c(Br)c1)c1ccccc1 | Active | Active | Active | 190 µM |  |  | 
O=C(/C=C/c1ccc(O)c(F)c1)/C=C/c1ccc(O)c(F)c1 | Active | Active | Active | 169 µM |  |  | 
O=C(/C=C/c1ccc(O)c(C(=O)O)c1)/C=C/c1ccc(O)c(C(=O)O)c1 | Active | Active | Active | 55 µM |  |  | 
O=C(NCCCNC(=O)c1cc(Br)c(O)c(Br)c1)c1cc(Br)c(O)c(Br)c1 |  | Active | Active | 75.4 µM |  |  | 
O=C(/C=C/c1ccc(O)c(Br)c1)CC(=O)/C=C/c1ccc(O)c(Br)c1 |  | Active | Active | 109 µM | inactive | inactive | Active
O=C1/C(=C/c2cc(Br)c(O)c(Br)c2)CN(Cc2ccccc2)C/C1=C\c1cc(Br)c(O)c(Br)c1 | Active | Active | Active | 210 µM |  |  | 
O=C(Nc1ccc(NC(=O)c2cc(Br)c(O)c(Br)c2)cc1)c1cc(Br)c(O)c(Br)c1 |  | Active | Active | 122 µM | Active | Active | Active
O=C(/C=C/c1ccc(O)c(Br)c1)c1ccc(C(=O)/C=C/c2ccc(O)c(Br)c2)cc1 |  | Active | Active | 47 µM | inactive | inactive | Active
O=C1/C(=C/c2ccc(O)c(Br)c2)COC/C1=C\c1ccc(O)c(Br)c1 | Active | Active | Active | 132 µM | inactive | inactive | Active
CN1C/C(=C\c2ccc(O)c(Br)c2)C(=O)/C(=C/c2cc(Br)c(O)c(Br)c2)C1 | Active | Active | Active | 123 µM |  |  | 
O=C1/C(=C/c2ccc(O)c(Br)c2)CCC/C1=C\c1ccc(O)c(Br)c1 | Active | Active | Active | 90 µM | inactive | inactive | Active
O=C(CCCC(=O)Nc1cc(Br)c(O)c(Br)c1)Nc1cc(Br)c(O)c(Br)c1 |  | Active | Active | 173 µM |  |  | 
CC(C)(C(=O)/C=C/c1cc(Br)c(O)c(Br)c1)C(=O)/C=C/c1cc(Br)c(O)c(Br)c1 |  | Active | Active | 156 µM |  |  | 
O=C(CCC(=O)Nc1cc(Br)c(O)c(Br)c1)Nc1cc(Br)c(O)c(Br)c1 |  | Active | Active | 156 µM |  |  | 
O=C(Nc1cc(Br)c(O)c(Br)c1)C(=O)Nc1cc(Br)c(O)c(Br)c1 |  | Active | Active | 32.6 µM |  |  | 
Cc1cc(/C=C/C(=O)/C=C/c2cc(C)c(O)c(C)c2)cc(C)c1O | Active | Active | Active | 206 µM |  |  | 
O=C1/C(=C/c2ccc(O)c(Br)c2)Cc2ccccc2/C1=C\c1ccc(O)c(Br)c1 | Active | Active | Active | 92 µM | inactive | inactive | Active
O=C(/C=C/c1c(O)cc(Br)cc1Br)/C=C/c1c(O)cc(Br)cc1Br | Active | Active | Active | 238 µM | inactive | Active | 
O=C(NCCNC(=O)c1cc(Br)c(O)c(Br)c1)c1cc(Br)c(O)c(Br)c1 |  | Active | Active | 89.7 µM |  |  | 
CN1C/C(=C\c2ccc(O)c(Br)c2)C(=O)/C(=C/c2ccc(O)c(Br)c2)C1 | Active | Active | Active | 162 µM |  |  | 
CN1C2CCC1/C(=C\c1cc(Br)c(O)c(Br)c1)C(=O)/C2=C/c1cc(Br)c(O)c(Br)c1 | Active | Active | Active | 84 µM |  |  | 
O=C(/C=C/c1ccc(O)c([N+](=O)[O-])c1)/C=C/c1ccc(O)c([N+](=O)[O-])c1 | Active | Active | Active | 249 µM |  |  | 
O=C(/C=C/c1ccc(O)cc1Br)/C=C/c1ccc(O)cc1Br | Active | Active | Active | 114 µM |  |  | 
O=C(CC(=O)Nc1cc(Br)c(O)c(Br)c1)Nc1cc(Br)c(O)c(Br)c1 |  | Active | Active | 102 µM |  |  | 
O=C(/C=C/c1cc(Br)c(O)c(Br)c1)c1ccccc1 | Active | Active | Active | 115 µM |  |  | 
